Data taken from ChEMBL document CHEMBL5316289, “Structure-Based Rational Design of Small α-Helical Peptides with Broad-Spectrum Activity against Multidrug-Resistant Pathogens” (J Med Chem, 2023).
The source made the active and inactive calls. The calls are words filed in the database; no cut-off is given here.

How the values were obtained:
Escherichia coli [1] = assay: Antibacterial activity against Escherichia coli ATCC 25922 assessed as fold increase in MIC incubated for 24 hrs in presence of NH4+ ions by CLSI based broth microdilution method; format: functional
Method in brief: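 E. coli MICs by CLSI broth microdilution in cation-adjusted Mueller Hinton broth. […] Inoculum was 10^6 CFU/mL with 2-fold serial peptide dilutions, incubated 24 h at 37 °C. MIC is the lowest concentration inhibiting growth. Three independent assays, each in triplicate.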

Escherichia coli [2] = assay: Bactericidal activity against […] Escherichia coli ATCC BAA 2452 assessed as inhibition of bacterial growth at 4 times of MIC incubated for 4 hrs by Time kill assay; format: functional
Method in brief: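 Aliquots taken every 30 min for 4 h and plated on agar for viable colony counts. Two independent experiments in triplicate.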

Cell membrane [3] = assay: Induction of membrane disruption in bacterial inner membrane mimic DOPC/DOPG (7:3) large unilamellar vesicles assessed as induction of dye leakage at 50 ug/ml measured after 100 mins by calcein dye based analysis; format: subcellular; conditions: dose 50.0 µg/ml
Method in brief: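 LUVs loaded with calcein: DOPC/DOPG 7:3 w/w (bacterial mimic) or DOPC/cholesterol 10:1 w/w (mammalian mimic). Mixed 1:1 by volume with peptide at 5, 10, 20, 30 or 50 μg/mL. Fluorescence (ex 490/em 520 nm) read every 10 min for 100 min. Leakage expressed relative to 10% Triton X-100 lysis (100%), after subtracting liposome background. Triplicate.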

Cell membrane [4] = assay: Disruption of cell membrane in methicillin resistant Staphylococcus aureus ATCC BAA 1556 assessed as cell membrane perturbation measured after 1 hrs by DAPI and PI double staining based fluorescence microscopic analysis; format: subcellular
Method in brief: (§1)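 Mid-log cells washed in PBS (10 mM, pH 7.3), 10^7 CFU/mL, treated at MIC and 4× MIC for 1 h. Pelleted and washed, then stained with PI for 15 min at 37 °C in the dark, then DAPI for 15 min at 37 °C in the dark. Untreated controls. Imaged by fluorescence microscopy, 60× oil objective.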

Cell membrane [5] = assay: Disruption of cell membrane in Escherichia coli ATCC BAA-2452 assessed as cell membrane perturbation measured after 1 hrs by PI and DAPI double staining based fluorescence microscopic analysis; format: subcellular
Method in brief: (§2)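 Mid-log E. coli ATCC BAA-2452 was washed three times in PBS (10 mM, pH 7.3). Cells at 10^7 CFU/mL were exposed to agent at MIC or 4× MIC for 1 h, then pelleted at 3000g and washed. Staining was PI for 15 min, then DAPI for 15 min, both at 37 °C in the dark. Untreated cells were processed alike. Imaged by fluorescence microscopy with 60× oil objective.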

Cell membrane [6] = assay: Disruption of cell membrane in methicillin resistant Staphylococcus aureus ATCC BAA 1556 assessed as cell membrane perturbation at 4 times of MIC measured after 1 hrs by DAPI and PI double staining based fluorescence microscopic analysis; method in brief: as §1
Cell membrane [7] = assay: Disruption of cell membrane in Escherichia coli ATCC BAA-2452 assessed as cell membrane perturbation at 4 times of MIC measured after 1 hrs by PI and DAPI double staining based fluorescence microscopic analysis; method in brief: as §2
Cell membrane [8] = assay: Disruption of cell membrane in Escherichia coli ATCC BAA-2452 assessed as increase in PI fluorescence intensity measured after 1 hrs by PI staining based flow cytometric analysis
Method in brief: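 Mid-log E. coli ATCC BAA-2452 grown in Mueller Hinton broth, washed thrice and resuspended at 10^7 CFU/mL in 10 mM Tris pH 7.4. […] Controls: PBS (negative) and 10% Triton X-100 (positive). Triplicate; two-tailed unpaired t-test.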

Staphylococcus aureus [9] = assay: Induction of membrane morphological changes in methicillin resistant Staphylococcus aureus ATCC BAA 1556 assessed as cell surface wrinkling at 4 times of MIC measured after 1 hrs by FE-SEM analysis; format: functional, organism-based
Method in brief: (§3)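 Methods give 30 min; legend gives 1 h. Washed, fixed in 4% glutaraldehyde in 0.2 M Na-cacodylate for 3 h, dehydrated through graded ethanol, dried with HMDS, Au/Pd-coated (~20 nm) and imaged by SEM. Untreated cells as control.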

Staphylococcus aureus [10] = assay: Induction of membrane morphological changes in methicillin resistant Staphylococcus aureus ATCC BAA 1556 assessed as cell surface roughening at 4 times of MIC measured after 1 hrs by FE-SEM analysis; format: functional, organism-based; method in brief: as §3
Staphylococcus aureus [11] = assay: Induction of membrane morphological changes in methicillin resistant Staphylococcus aureus ATCC BAA 1556 assessed as cellular debris formation at 4 times of MIC measured after 1 hrs by FE-SEM analysis; format: functional, organism-based; method in brief: as §3
Escherichia coli [12] = assay: Induction of membrane morphological changes in Escherichia coli ATCC BAA-2452 assessed as cell surface blebs formation at 4 times of MIC measured after 1 hrs by FE-SEM analysis; format: functional, organism-based
Method in brief: (§4)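 E. coli ATCC BAA-2452 grown to exponential phase in MHB at 37 °C with shaking, then diluted to 2 × 10^6 CFU/mL. […] Cells were PBS-washed and fixed 3 h in 4% glutaraldehyde in 0.2 M cacodylate. Then ethanol-dehydrated, HMDS-dried, Au/Pd-coated and imaged by FE-SEM. Untreated control.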

Escherichia coli [13] = assay: Induction of membrane morphological changes in Escherichia coli ATCC BAA-2452 assessed as cellular debris formation at 4 times of MIC measured after 1 hrs by FE-SEM analysis; format: functional, organism-based; method in brief: as §4
[14] = Antiproliferative activity human HEKa cells assessed as reduction in cell viability at 250 ug/ml incubated for 24 hrs by MTS assay; format: functional; conditions: dose 250 µg/ml
Method in brief: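 Cells seeded at 10,000 per well 24 h before treatment. Media: MRC-5 and HEK293 in DMEM with 10% FBS; HepaRG in William's E with GlutaMAX; HEKa in Dermal Cell Basal medium plus keratinocyte growth kit. Peptide at 10–250 μg/mL in triplicate for 24 h, 37 °C, 5% CO2. MTS added for 2 h, then A490 read. Survival is blank-corrected OD as % of untreated control.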

Substance | fold change (FC) (Escherichia coli [1]) | inhibition (INH) (Escherichia coli [2]) [%] | Activity (Cell membrane [3]) [%] | Activity (Cell membrane [4]) | Activity (Cell membrane [5]) | Activity (Cell membrane [6]) | Activity (Cell membrane [7]) | Activity (Cell membrane [8]) | Activity (Staphylococcus aureus [9]) | Activity (Staphylococcus aureus [10]) | Activity (Staphylococcus aureus [11]) | Activity (Escherichia coli [12]) | Activity (Escherichia coli [13]) | Activity [14] [%]
H-KWLKKWLKWWKK-NH2 | 2 | 70 | 80 | Dose-Dependent Effect | Dose-Dependent Effect | Active | Active | Dose-Dependent Effect | Active | Active | Active | Active | Active | 
H-RWLRRWLRWWRR-NH2 | 2 |  | 80 | Dose-Dependent Effect | Dose-Dependent Effect | Active | Active | Dose-Dependent Effect |  |  |  |  |  | <30
